This note sets out measurements from ChEMBL document CHEMBL1122143, “Adriamycin analogues. Preparation and biological evaluation of some N-perfluoroacyl analogues of daunorubicin, adriamycin, and N-(trifluoroacetyl)adriamycin 14-valerate and their 9,10-anhydro derivatives” (1982).

Holding throughout (format): functional
For one assay, the system named is CCRF-CEM. Kind of assay: Inhibitory activity against CCRF-CEM(human leukemic lymphoblastic) cells in culture. The settings on record: read-out: ID50 (the source's name). An outline of the steps: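 Human leukemic lymphoblastic CCRF-CEM cells grown in culture with continuous drug exposure for 48 h; growth inhibition measured.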
The subject of assay [1] is Mus musculus. The experiment in a line: In vivo growth inhibitory activity was measured against murine P388 leukemia cells as Percent increase in life span at the dose of 40.0 mg/kg/day. The method in brief:
(§1)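 Murine P388 leukemia model: 10⁶ tumor cells inoculated ip on day 0. Compound given ip once daily on days 1-4 at the stated dose. Activity was expressed as percent increase in life span relative to untreated controls.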

Assay [2] concerns Mus musculus. The experiment in a line: In vivo growth inhibitory activity was measured against murine P388 leukemia cells as Percent increase in life span at the dose of 20.0 mg/kg/day. The method in brief: as §1
For assay [3], the system named is Mus musculus. The experiment in a line: In vivo growth inhibitory activity was measured against murine P388 leukemia cells as Percent increase in life span at the dose of 50.0 mg/kg/day. An outline of the steps: as §1
Assay [4] relates to Mus musculus. Kind of assay: In vivo growth inhibitory activity was measured against murine P388 leukemia cells as percent increase in life span at the dose of 40.0 mg/kg/day. An outline of the steps:
as §1

Assay [5] deals with Mus musculus. The experiment in a line: In vivo growth inhibitory activity was measured against murine P388 leukemia cells as Percent increase in life span at the dose of 80.0 mg/kg/day. An outline of the steps:
as §1

The test system of assay [6] is Mus musculus. The experiment in a line: In vivo growth inhibitory activity was measured against murine P388 leukemia cells as Percent increase in life span at the dose of 2.0 mg/kg/day. The method in brief: as §1
Assay [7] relates to Mus musculus. Kind of assay: In vivo growth inhibitory activity was measured against murine P388 leukemia cells as Percent increase in life span at the dose of 4.0 mg/kg/day. An outline of the steps: as §1

Consider `CCCCC(=O)OCC(=O)[C@]1(O)Cc2c(O)c3c(c(O)c2[C@@H](OC2CC(NC(=O)C(F)(F)F)C(O)C(C)O2)C1)C(=O)c1c(OC)cccc1C3=O` (stereo partly drawn), for which, in the assay on CCRF-CEM, the IC50 is 0.24 µM. Moreover, the ILS at 40 mg/kg/day in the assay with Mus musculus [1] came out at 429%.
Take `COc1cccc2c1C(=O)c1c(O)c3c(c(O)c1C2=O)C[C@@](O)(C(=O)CO)C[C@@H]3OC1CC(NC(=O)C(F)(F)F)C(O)C(C)O1` (stereo partly drawn): the IC50 in the assay with CCRF-CEM came out at 0.23 µM. In the assay with Mus musculus [2], this compound came in with an ILS at 20 mg/kg/day of 481%.
In the case of `COc1cccc2c1C(=O)c1c(O)c3c(c(O)c1C2=O)C[C@@](O)(C(=O)CO)C[C@@H]3OC1CC(NC(=O)C(F)(F)C(F)(F)F)C(O)C(C)O1` (stereo partly drawn), the IC50 in the assay with CCRF-CEM was found to be 0.41 µM. For the same compound, the ILS at 50 mg/kg/day in the assay on Mus musculus [3] turned out to be 372%.
As for `COc1cccc2c1C(=O)c1c(O)c3c(c(O)c1C2=O)C=C(C(C)=O)C[C@@H]3OC1CC(NC(=O)C(F)(F)C(F)(F)F)C(O)C(C)O1` (stereo partly drawn), the IC50 in the assay on CCRF-CEM stood at 0.5 µM.
As to `COc1cccc2c1C(=O)c1c(O)c3c(c(O)c1C2=O)C[C@@](O)(C(=O)CO)C[C@@H]3OC1CC(NC(=O)C(F)(F)C(F)(F)C(F)(F)F)C(O)C(C)O1` (stereo partly drawn), in the assay with CCRF-CEM, the IC50 stood at 1.49 µM. Moreover, the increase in lifespan (ILS) at 50 mg/kg/day in the assay with Mus musculus [3] amounted to 54%.
As to `COc1cccc2c1C(=O)c1c(O)c3c(c(O)c1C2=O)C=C(C(C)=O)C[C@@H]3OC1CC(NC(=O)C(F)(F)C(F)(F)C(F)(F)F)C(O)C(C)O1` (stereo partly drawn), the IC50 with CCRF-CEM was more than 13.8 µM.
On to `CCCCC(=O)OCC(=O)[C@]1(O)Cc2c(O)c3c(c(O)c2[C@@H](OC2CC(NC(=O)C(F)(F)C(F)(F)C(F)(F)F)C(O)C(C)O2)C1)C(=O)c1c(OC)cccc1C3=O` (stereo partly drawn), for which the IC50 in the assay with CCRF-CEM is more than 1.14 µM. In the assay with Mus musculus [3], this compound showed an ILS at 50 mg/kg/day of 0%.
In the case of `COc1cccc2c1C(=O)c1c(O)c3c(c(O)c1C2=O)C=C(C(=O)CO)C[C@@H]3OC1CC(NC(=O)C(F)(F)C(F)(F)C(F)(F)F)C(O)C(C)O1` (stereo partly drawn), in the assay with CCRF-CEM, the IC50 came out at 7.3 µM.
`CCCCC(=O)OCC(=O)C1=Cc2c(O)c3c(c(O)c2[C@@H](OC2CC(NC(=O)C(F)(F)C(F)(F)C(F)(F)F)C(O)C(C)O2)C1)C(=O)c1c(OC)cccc1C3=O` (stereo partly drawn): in the assay on CCRF-CEM, the IC50 came to 2.31 µM.
In the case of `COc1cccc2c1C(=O)c1c(O)c3c(c(O)c1C2=O)C[C@@](O)(C(C)=O)C[C@@H]3OC1CC(NC(=O)C(F)(F)C(F)(F)C(F)(F)F)C(O)C(C)O1` (stereo partly drawn), the IC50 in the assay on CCRF-CEM is more than 1.35 µM. The compound further registered an ILS at 40 mg/kg/day with Mus musculus [1] of 45%.
The corresponding values for `CCCCC(=O)OCC(=O)C1=Cc2c(O)c3c(c(O)c2[C@@H](OC2CC(NC(=O)C(F)(F)F)C(O)C(C)O2)C1)C(=O)c1c(OC)cccc1C3=O` (stereo partly drawn) are 1.19 µM and 27%.
In the case of `COc1cccc2c1C(=O)c1c(O)c3c(c(O)c1C2=O)C=C(C(C)=O)C[C@@H]3OC1CC(NC(=O)C(F)(F)F)C(O)C(C)O1` (stereo partly drawn), in the assay on Mus musculus [1], the ILS at 40 mg/kg/day turned out to be 45%.
For the compound `COc1cccc2c1C(=O)c1c(O)c3c(c(O)c1C2=O)C=C(C(=O)CO)C[C@@H]3OC1CC(NC(=O)C(F)(F)C(F)(F)F)C(O)C(C)O1` (stereo partly drawn), the IC50 with CCRF-CEM came out at 8.41 µM.
Consider `COc1cccc2c1C(=O)c1c(O)c3c(c(O)c1C2=O)C[C@@](O)(C(C)=O)C[C@@H]3OC1CC(NC(=O)C(F)(F)C(F)(F)F)C(O)C(C)O1` (stereo partly drawn), for which the IC50 in the assay with CCRF-CEM stood at 1.01 µM. The ILS at 50 mg/kg/day with Mus musculus [3] is 27%.
`COc1cccc2c1C(=O)c1c(O)c3c(c(O)c1C2=O)C=C(C(=O)CO)C[C@@H]3OC1CC(NC(=O)C(F)(F)F)C(O)C(C)O1` (stereo partly drawn): in the assay on CCRF-CEM, the IC50 was 5.79 µM. In addition, in the assay with Mus musculus [4], the ILS at 40 mg/kg/day turned out to be 63%.
As to `COc1cccc2c1C(=O)c1c(O)c3c(c(O)c1C2=O)C[C@@](O)(C(C)=O)C[C@@H]3OC1CC(NC(=O)C(F)(F)F)C(O)C(C)O1` (stereo partly drawn), in the assay with CCRF-CEM, the IC50 was 0.27 µM. The compound also displayed an ILS at 80 mg/kg/day with Mus musculus [5] of 83%.
As for `CCCCC(=O)OCC(=O)C1=Cc2c(O)c3c(c(O)c2[C@@H](OC2CC(NC(=O)C(F)(F)C(F)(F)F)C(O)C(C)O2)C1)C(=O)c1c(OC)cccc1C3=O` (stereo partly drawn), the IC50 in the assay on CCRF-CEM was determined as 0.56 µM.
Regarding `CCCCC(=O)OCC(=O)[C@]1(O)Cc2c(O)c3c(c(O)c2[C@@H](OC2CC(NC(=O)C(F)(F)C(F)(F)F)C(O)C(C)O2)C1)C(=O)c1c(OC)cccc1C3=O` (stereo partly drawn), in the assay with CCRF-CEM, the IC50 was 1.18 µM. Also, in the assay on Mus musculus [3], the ILS at 50 mg/kg/day is 0%.
`COc1cccc2c1C(=O)c1c(O)c3c(c(O)c1C2=O)C[C@@](O)(C(C)=O)C[C@@H]3O[C@H]1C[C@H](N)[C@H](O)[C@H](C)O1` [DAUNORUBICIN]: in the assay with CCRF-CEM, the IC50 came to 0.04 µM. This compound yielded an ILS at 2 mg/kg/day with Mus musculus [6] of 91%.
For `COc1cccc2c1C(=O)c1c(O)c3c(c(O)c1C2=O)C[C@@](O)(C(=O)CO)C[C@@H]3O[C@H]1C[C@H](N)[C@H](O)[C@H](C)O1` [DOXORUBICIN], the IC50 in the assay on CCRF-CEM worked out at 0.066 µM. Also, in the assay on Mus musculus [7], the ILS at 4 mg/kg/day is 132%.
